Active and inactive are the calls of the source. The rule behind the calls is not given here.
Columns and labels:
[1] = molecular target: T1, Glutathione S-transferase P (Homo sapiens, UniProt P09211); assay: (§1) Inhibitory activity for human Glutathione S-transferase P was determined
Procedure, shortened: (§2)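 Recombinant human GSTP1-1 (E. coli-expressed, glutathione-agarose purified), 0.1 mg/mL, preincubated with haloenol lactone (0.17 mM, added in ethanol; vehicle control) in phosphate buffer pH 7.4 at 30 °C. Aliquots taken at 0, 2, 5, 12 min. Residual activity read by Habig assay: 1.0 mM GSH + 1.0 mM CDNB, 0.1 M phosphate pH 6.5, A340, corrected for nonenzymatic rate; kobs from time course.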
Target sequence in this assay (P09211 2-210 limits assumed): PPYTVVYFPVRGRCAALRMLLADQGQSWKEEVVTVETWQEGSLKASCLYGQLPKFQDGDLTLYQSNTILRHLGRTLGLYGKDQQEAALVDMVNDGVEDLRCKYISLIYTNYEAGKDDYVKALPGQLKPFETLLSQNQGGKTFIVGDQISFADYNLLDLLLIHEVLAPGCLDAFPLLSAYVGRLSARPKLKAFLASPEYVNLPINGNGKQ

[2] = molecular target: T1, Glutathione S-transferase P; assay: Inactivation of recombinant human Glutathione S-transferase P; procedure, shortened: as §2
Target sequence in this assay (P09211 2-210 limits assumed): as above

[3] = molecular target: T1, Glutathione S-transferase P; assay: as §1; procedure, shortened: as §2; remark: listed apart in the source
Target sequence in this assay (P09211 whole entry): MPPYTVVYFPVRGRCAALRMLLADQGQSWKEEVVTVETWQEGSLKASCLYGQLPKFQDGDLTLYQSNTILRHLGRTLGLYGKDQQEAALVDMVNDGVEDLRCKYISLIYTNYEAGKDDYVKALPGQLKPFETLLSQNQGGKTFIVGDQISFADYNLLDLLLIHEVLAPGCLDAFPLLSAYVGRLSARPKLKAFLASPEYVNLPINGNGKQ

[4] = molecular target: T1, Glutathione S-transferase P; assay: (§3) Inhibitory activity for human glutathione S-transferase-pi isozyme was determined; procedure, shortened: as §2
Target sequence in this assay (P09211 2-210 limits assumed): as the sequence (P09211 2-210 limits assumed) above

[5] = molecular target: T1, Glutathione S-transferase P; assay: as §3; procedure, shortened: as §2; remark: listed apart in the source
Target sequence in this assay (P09211 whole entry): as the sequence (P09211 whole entry) above

| K obs [2] | Compound | further results |
| --- | --- | --- |
| 0.0604 | O=C1O/C(=C/Br)CC1C/C=C/c1ccccc1 (stereo not given) | Kina [1]: 0.025 min⁻¹; Ki [3]: 6.1 µM |
| 0.0364 | O=C1O/C(=C/Br)CC1C/C=C/c1ccc(C(F)(F)F)cc1 (stereo not given) | – |
| inactive | COc1ccc(/C=C/CC2C/C(=C\Br)OC2=O)cc1 (stereo not given) | – |
| 0.0322 | C/C(Br)=C1/CC(C/C=C/c2ccccc2)C(=O)O1 (stereo not given) | – |
| 0.0632 | O=C1O/C(=C/Br)CC1CCc1ccccc1 (stereo not given) | – |
| 0.0608 | CCCCCCCC1C/C(=C\Br)OC1=O (stereo not given) | – |
| 0.0438 | O=C1O/C(=C/Br)CC1CC1CCCCC1 (stereo not given) | – |
| 0.0847 | CCCCCCC1C/C(=C\Br)OC1=O (stereo not given) | – |
| 0.0366 | O=C1O/C(=C/Br)CC1CCCCc1ccccc1 (stereo not given) | – |
| 0.0359 | CCCCCCCCCC1C/C(=C\Br)OC1=O (stereo not given) | – |
| 0.101 | O=C1O/C(=C/Br)CC1Cc1ccccc1 (stereo not given) | – |
| 0.0439 | O=C1O/C(=C/Br)CC1CCCc1ccccc1 (stereo not given) | – |
| 0.0382 | CCCCCCCCC1C/C(=C\Br)OC1=O (stereo not given) | – |
| 0.15 | O=C1O/C(=C/Br)CC1c1ccccc1 (stereo not given) | Kina [4]: 0.097 min⁻¹; Ki [5]: 124 µM |
| 0.0421 | O=C1O/C(=C/I)CC1C/C=C/c1ccccc1 (stereo not given) | – |
| 0.0499 | O=C1O/C(=C/Br)CC1Cc1ccc2ccccc2c1 (stereo not given) | – |

Reference: ChEMBL document CHEMBL1149331, “Design, synthesis, and structure-activity relationships of haloenol lactones: site-directed and isozyme-selective glutathione S-transferase inhibitors” (J Med Chem, 2004)
